Measurements as given in article PMC8349541 (OncoTargets and therapy, 2021).

Assays:
[1] = test system: LN229 glioma cells; assay: Wound healing migration assay, LN229; assay type: cell-based, human; settings: LN229, 16 h wound healing, dosage under IC50
Outline: (§1)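 Cells plated at 1×10^5 per well in 12-well plates at 37°C, 5% CO2. At 90% confluence the medium was removed and the monolayer scratched with a 200 μL pipette tip, then washed three times. Wound imaged at 0 and 16 h, and migration calculated from the change in wound area, with 0 h DMSO-control area set to 100%.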

[2] = test system: SVG p12 normal brain cell line; assay: MTS cell viability assay, SVG p12; assay type: cell-based, human
[3] = test system: GBM8401 glioma cells; assay: Wound healing migration assay, GBM8401; assay type: cell-based, human; settings: GBM8401, 16 h wound healing, dosage under IC50
Outline: as §1

[4] = test system: LN229 glioma cells; assay: Cell cycle analysis; assay type: cell-based, human; settings: LN229, 48 h, low-dose
Outline: (§2)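 Treated 48 h, then fixed in 70% ethanol at 4°C and held overnight at −20°C. Washed twice in cold PBS containing 1% FBS, then stained with PI solution containing Tween 20 and RNase A for 30 min at 37°C in the dark. DNA content read by flow cytometry. Mean ± s.d., n = 3, against control by t test or one-way ANOVA.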

[5] = test system: GBM8401 glioma cells; assay: Cell cycle analysis; assay type: cell-based, human; settings: GBM8401, 48 h, low-dose
Outline: as §2

[6] = test system: GBM8401 glioma cells; assay: BrdU proliferation assay, GBM8401; assay type: cell-based, human; settings: GBM8401, 48 h; for effect on cell proliferation: single dose
[7] = test system: LN229 glioma cells; assay: BrdU proliferation assay, LN229; assay type: cell-based, human; settings: for effect on cell proliferation: LN229, 48 h, single dose
[8] = test system: NHA (normal human astrocyte); assay: MTS cell viability assay, NHA; assay type: cell-based
[9] = test system: GBM8401 glioma cells; assay: Colony formation assay, GBM8401; assay type: cell-based, human; settings: GBM8401, cultured 2 weeks
Outline: (§3)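 Cells seeded at 3000 per well in 6-well plates and grown 2 weeks, with test compound added on day 3. Colonies fixed in methanol and stained with 0.5% crystal violet. Image analysis counted colonies larger than 0.1 mm in diameter. Mean ± s.d., n = 3.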

[10] = test system: GBM8401 glioma cells; assay: MTS cell viability assay, GBM8401; assay type: cell-based, human
Outline: (§4)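 Cells in DMEM with 10% FBS and penicillin/streptomycin at 37°C under 5% CO2, seeded in 96-well plates (LN229 3000, GBM8401 2000 cells per well). Exposed to test compound for 24 h, then incubated 2 h with MTS reagent added to the medium. Absorbance read at 490 nm, and IC50 determined from the viability data.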

[11] = test system: LN229 glioma cells; assay: Colony formation assay, LN229; assay type: cell-based, human; settings: LN229, cultured 2 weeks
Outline: as §3

[12] = test system: LN229 glioma cells; assay: MTS cell viability assay, LN229; assay type: cell-based, human
Outline: as §4

[13] = SVG p12, MTS assay, 24 h treatment
[14] = Homo sapiens, Glioma cell, 24 h

In the case of `O=C(/C=C/c1ccc(O)cc1)CC(=O)/C=C/c1ccc(O)cc1` [Bisdemethoxycurcumin], the effect on migration [1] is reported as “had no effect on the migration”, the IC50 ([2]; Homo sapiens, SVGp12, 24 h, SVG p12, MTS assay, 24 h treatment) is reported as 30 µM and the IC50 [2, 13] is reported as 29.2 µM. For the same compound, the effect on migration [3] was “had no effect on the migration”, the “effect on S phase” value [4] was “increased S phase not significantly” and the “effect on S phase” value [5] was “increased S phase not significantly”. The “dose effect on cell proliferation (BrdU M1)” value [6] was “dose-dependently increased M1”, the “effect on cell proliferation” value [6] was “significantly increased the cell proliferation” and the “dose effect on cell proliferation (BrdU M1)” value ([7]; LN229 (printed LN299), 48 h) was “dose-dependently increased M1”. The “effect on cell proliferation” value [7] was “significantly increased the cell proliferation”, the IC50 ([8]; NHA, MTS assay, 24 h treatment) was 31.9 µM and the “effect on colony formation” value [9] was “dose dependently increased colony formation”. The “effect on cell viability” value ([10]; GBM8401, low-dose) was “slightly increased cell viability”, the IC50 [10, 14] was 32.4 µM and the “effect on colony formation” value [11] was “dose dependently increased colony formation”. The IC50 ([12]; Homo sapiens, LN-229, 24 h) was 26.8 µM and the “effect on cell viability” value ([12]; LN229, low-dose) was “slightly increased cell viability”.
With `COc1cc(/C=C/C(=O)CC(=O)/C=C/c2ccc(O)c(OC)c2)ccc1O` [Curcumin] the effect on migration [1] was “dose-dependently inhibited the migration”, the IC50 ([2]; Homo sapiens, SVGp12, 24 h) was 4.19 µM and the effect on migration [3] was “dose-dependently inhibited the migration”. The “effect on cell proliferation” value [6] was “suppressed cell proliferation”, the “effect on cell proliferation” value [7] was “suppressed cell proliferation” and the IC50 ([8]; Homo sapiens, Astrocyte, 24 h) was 22.2 µM. For the same compound, the “effect on colony formation” value [9] was “inhibited colony formation”, the IC50 [10, 14] was 6.31 µM and the “effect on colony formation” value [11] was “inhibited colony formation”. The IC50 ([12]; Homo sapiens, LN-229, 24 h) was 5.85 µM.
In the case of Demethoxycurcumin, the effect on migration [1] is reported as “had no effect on the migration”, the IC50 [2, 13] is reported as 30 µM and the effect on migration [3] is reported as “had no effect on the migration”. For the same compound, the “effect on cell proliferation” value [6] was “reduce”, the “effect on cell proliferation” value [7] was “promoted cell proliferation” and the IC50 ([8]; NHA, MTS assay, 24 h treatment) was 11.3 µM. For the same compound, the “effect on colony formation” value [9] was “not in GBM8401 cells”, the IC50 ([10]; GBM8401, MTS assay, 24 h treatment) was 17.7 µM and the “effect on colony formation” value [11] was “suppressed colony formation in LN229 cells only in high-dose manner”. The IC50 ([12]; LN229, MTS assay, 24 h treatment) was 24.5 µM.
